Some results are limits rather than exact numbers.

The values below come from ChEMBL document CHEMBL1136724 (J Med Chem, 2003).

For series [1], the target named is T1, Nitric oxide synthase 3 (Homo sapiens) (UniProt P29474).
T1 sequence (whole entry): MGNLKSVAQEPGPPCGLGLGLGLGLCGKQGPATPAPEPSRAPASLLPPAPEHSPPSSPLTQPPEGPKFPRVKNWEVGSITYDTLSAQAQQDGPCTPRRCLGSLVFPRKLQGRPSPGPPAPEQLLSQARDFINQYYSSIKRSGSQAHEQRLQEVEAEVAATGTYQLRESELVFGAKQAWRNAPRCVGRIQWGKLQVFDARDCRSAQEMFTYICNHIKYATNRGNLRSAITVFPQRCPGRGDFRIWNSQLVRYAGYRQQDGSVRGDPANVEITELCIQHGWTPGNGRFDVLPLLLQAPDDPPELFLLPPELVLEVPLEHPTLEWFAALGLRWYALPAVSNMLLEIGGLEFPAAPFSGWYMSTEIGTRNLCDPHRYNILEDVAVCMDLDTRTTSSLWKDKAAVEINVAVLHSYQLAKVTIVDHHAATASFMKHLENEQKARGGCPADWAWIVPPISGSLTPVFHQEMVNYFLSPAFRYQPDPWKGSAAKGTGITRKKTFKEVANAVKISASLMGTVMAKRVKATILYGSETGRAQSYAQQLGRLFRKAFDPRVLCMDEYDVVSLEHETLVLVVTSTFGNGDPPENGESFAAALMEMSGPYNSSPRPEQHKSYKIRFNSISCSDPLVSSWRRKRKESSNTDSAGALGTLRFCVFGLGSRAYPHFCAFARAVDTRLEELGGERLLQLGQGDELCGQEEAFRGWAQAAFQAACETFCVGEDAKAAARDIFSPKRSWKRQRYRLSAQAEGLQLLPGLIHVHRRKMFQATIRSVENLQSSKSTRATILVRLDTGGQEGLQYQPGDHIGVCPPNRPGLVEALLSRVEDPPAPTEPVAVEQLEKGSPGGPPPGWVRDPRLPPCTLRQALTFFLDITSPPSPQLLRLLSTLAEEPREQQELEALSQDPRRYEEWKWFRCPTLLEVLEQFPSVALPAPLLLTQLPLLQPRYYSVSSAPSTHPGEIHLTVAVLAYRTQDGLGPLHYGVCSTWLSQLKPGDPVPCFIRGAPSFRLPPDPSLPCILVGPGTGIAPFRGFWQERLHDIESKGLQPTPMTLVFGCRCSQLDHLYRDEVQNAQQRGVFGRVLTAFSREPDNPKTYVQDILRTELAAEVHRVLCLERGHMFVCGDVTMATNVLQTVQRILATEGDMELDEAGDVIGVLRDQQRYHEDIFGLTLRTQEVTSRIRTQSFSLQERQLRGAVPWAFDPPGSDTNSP
The series can be described thus: Inhibitory activity of 100 uM compound against human endothelial nitric oxide synthase.

The target of series [2] is T2, Nitric oxide synthase 1 (Homo sapiens, UniProt P29475). The series can be described thus: Inhibitory activity against human neuronal nitric oxide synthase.
The next series deals with DLD-1. The series can be described thus: Inhibitory activity against synthesis of inducible nitric oxide synthase by DLD-1 cells. Format: functional, cell-based. The following applies: Homo sapiens. A digest of the protocol:
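Intact human DLD-1 cells preincubated with a cytokine cocktail to induce NO production; inhibition of NO production measured; IC50 is the mean of at least two separate measurements.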

The target of series [3] is Nitric oxide synthase, inducible (Homo sapiens, UniProt P35228). Put plainly: Inhibitory activity of compound against human inducible nitric oxide synthase.
In a further series the target is T3, Nitric oxide synthase 3 (Homo sapiens, UniProt P29474).
T3 sequence (P29474 whole entry): T1 sequence (whole entry)
Put plainly: Inhibitory activity against human endothelial nitric oxide synthase.

Series [4] concerns Rattus norvegicus. The series can be described thus: Inhibition of LPS induced nitrite production in rat following 4 hr of oral administration. In kind it is functional. The following applies: read-out: ID50 (the source's name).
Series [5] addresses T1, Nitric oxide synthase 3 (Homo sapiens). The series can be described thus: Inhibitory activity of 100 uM compound against human endothelial nitric oxide synthase; range is […]%-[…]%. The following applies: at 100 µM.
The target of series [6] is T2, Nitric oxide synthase 1. The series can be described thus: Inhibitory activity of 100 uM compound against human neuronal nitric oxide synthase; range is […]%-[…]%. The conditions noted are these: at 100 µM.
In series [7] the target is T1, Nitric oxide synthase 3 (Homo sapiens). Put plainly: Inhibitory activity of 100 uM compound against human endothelial nitric oxide synthase; Range is […]%-[…]%.
Series [8] can be described thus: Pharmacokinetic parameter pKa for amidine group of compound was evaluated. Format: physicochemical.
The target of series [9] is T2, Nitric oxide synthase 1. Put plainly: Inhibitory activity of 100 uM compound against human neuronal nitric oxide synthase; Range is […]%-[…]%.
The species entered for series [10] is Rattus norvegicus. The series can be described thus: animal or person.

T2 sequence (P29475 whole entry): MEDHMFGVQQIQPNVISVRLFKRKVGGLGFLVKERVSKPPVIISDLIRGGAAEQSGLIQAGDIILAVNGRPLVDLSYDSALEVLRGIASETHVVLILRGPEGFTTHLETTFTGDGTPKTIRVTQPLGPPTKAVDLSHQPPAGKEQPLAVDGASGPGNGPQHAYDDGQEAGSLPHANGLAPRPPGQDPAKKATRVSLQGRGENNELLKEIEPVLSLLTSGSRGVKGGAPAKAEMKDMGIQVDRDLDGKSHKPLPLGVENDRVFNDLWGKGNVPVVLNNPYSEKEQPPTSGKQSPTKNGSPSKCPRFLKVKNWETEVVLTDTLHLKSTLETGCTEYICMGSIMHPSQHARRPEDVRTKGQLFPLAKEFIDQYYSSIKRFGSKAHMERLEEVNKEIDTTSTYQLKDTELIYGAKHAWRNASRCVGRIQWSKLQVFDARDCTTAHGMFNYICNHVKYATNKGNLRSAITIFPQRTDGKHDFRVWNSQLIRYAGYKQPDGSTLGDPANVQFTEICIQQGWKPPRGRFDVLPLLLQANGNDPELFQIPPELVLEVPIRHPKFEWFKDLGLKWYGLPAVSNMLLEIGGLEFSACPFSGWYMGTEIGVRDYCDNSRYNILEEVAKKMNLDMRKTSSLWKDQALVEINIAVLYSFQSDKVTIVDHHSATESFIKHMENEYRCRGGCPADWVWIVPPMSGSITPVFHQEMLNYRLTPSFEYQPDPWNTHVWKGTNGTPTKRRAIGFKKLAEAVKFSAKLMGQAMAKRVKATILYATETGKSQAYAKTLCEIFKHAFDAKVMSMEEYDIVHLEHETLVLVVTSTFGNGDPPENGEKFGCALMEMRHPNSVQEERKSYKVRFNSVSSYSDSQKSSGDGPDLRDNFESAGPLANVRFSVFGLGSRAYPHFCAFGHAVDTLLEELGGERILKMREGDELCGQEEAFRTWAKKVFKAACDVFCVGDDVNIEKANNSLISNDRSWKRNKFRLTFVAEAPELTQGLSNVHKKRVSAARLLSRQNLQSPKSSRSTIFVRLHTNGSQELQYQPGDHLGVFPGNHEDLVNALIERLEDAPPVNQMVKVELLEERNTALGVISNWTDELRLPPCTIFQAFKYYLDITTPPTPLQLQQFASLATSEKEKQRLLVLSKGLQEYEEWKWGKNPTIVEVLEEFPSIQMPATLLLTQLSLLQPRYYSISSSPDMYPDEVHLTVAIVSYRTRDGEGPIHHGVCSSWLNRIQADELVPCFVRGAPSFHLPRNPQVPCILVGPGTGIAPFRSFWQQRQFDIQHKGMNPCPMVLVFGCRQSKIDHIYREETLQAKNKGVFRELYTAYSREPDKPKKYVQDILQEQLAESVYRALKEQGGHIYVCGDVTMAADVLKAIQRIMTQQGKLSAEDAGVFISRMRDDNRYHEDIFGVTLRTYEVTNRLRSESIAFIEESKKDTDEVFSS
Nitric oxide synthase, inducible, sequence (P35228 whole entry): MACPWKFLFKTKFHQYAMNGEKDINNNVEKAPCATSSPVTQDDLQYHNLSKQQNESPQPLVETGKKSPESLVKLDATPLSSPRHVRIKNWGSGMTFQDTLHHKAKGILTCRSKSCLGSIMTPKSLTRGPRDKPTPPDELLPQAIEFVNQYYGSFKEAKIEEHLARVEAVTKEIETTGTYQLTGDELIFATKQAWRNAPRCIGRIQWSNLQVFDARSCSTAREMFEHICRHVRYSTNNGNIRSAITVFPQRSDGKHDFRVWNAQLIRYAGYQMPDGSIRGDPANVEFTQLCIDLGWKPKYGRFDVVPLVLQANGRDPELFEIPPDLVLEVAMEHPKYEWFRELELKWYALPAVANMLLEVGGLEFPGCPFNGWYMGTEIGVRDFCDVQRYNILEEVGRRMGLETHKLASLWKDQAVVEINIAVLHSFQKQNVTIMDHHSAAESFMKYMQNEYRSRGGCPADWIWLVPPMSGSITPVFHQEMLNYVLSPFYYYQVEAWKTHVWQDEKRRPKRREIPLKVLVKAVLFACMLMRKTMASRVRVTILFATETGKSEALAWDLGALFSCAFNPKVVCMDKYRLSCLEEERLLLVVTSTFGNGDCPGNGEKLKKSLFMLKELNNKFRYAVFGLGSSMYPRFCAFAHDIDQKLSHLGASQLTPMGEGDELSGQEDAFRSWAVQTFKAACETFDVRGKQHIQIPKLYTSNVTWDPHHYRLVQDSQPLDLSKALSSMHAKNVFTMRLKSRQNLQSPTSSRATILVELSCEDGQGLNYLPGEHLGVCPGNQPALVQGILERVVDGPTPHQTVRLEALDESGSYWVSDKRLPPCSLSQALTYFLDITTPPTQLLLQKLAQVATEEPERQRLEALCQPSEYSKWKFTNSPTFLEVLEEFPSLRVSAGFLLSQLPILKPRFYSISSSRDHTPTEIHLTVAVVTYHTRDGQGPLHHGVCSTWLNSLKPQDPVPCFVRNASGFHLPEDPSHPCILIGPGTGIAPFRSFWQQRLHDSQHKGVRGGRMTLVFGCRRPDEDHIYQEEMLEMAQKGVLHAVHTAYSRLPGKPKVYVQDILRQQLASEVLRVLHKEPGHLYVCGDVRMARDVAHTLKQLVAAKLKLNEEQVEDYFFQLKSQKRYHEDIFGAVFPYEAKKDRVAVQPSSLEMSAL

One may read the inhibition as the drop in the measured response relative to a control, in per cent. A higher inhibition goes with strong suppression. By IC50 is commonly meant the point on the concentration scale where inhibition reaches its midpoint. A higher IC50 goes with weaker potency. As to `NC1=NC2(CCN(C(=O)c3ccsc3)CC2)Nc2cccc(F)c21`, in series [1], the inhibition was under 25%. In addition, the values for the concentration for half-maximal inhibition (IC50) (on Nitric oxide synthase 1 [2]; in the series with DLD-1; in [3]) were 70 µM, 12 µM and 0.067 µM, respectively.

The compound `NC1=NC(C2CCC2)Nc2ccccc21` (configuration not stated) returned an IC50 in series [3] of 1.1 µM.

`NC1=NCNc2ccccc21` yielded an IC50 in series [3] of 40 µM.

Consider `CC(=N)NCCCC[C@H](N)C(=O)O` [L-NIL], for which the IC50 against Nitric oxide synthase 3 was found to be 2.6 µM; against Nitric oxide synthase 1 [2] it was 1.5 µM; in the series on DLD-1, 2.8 µM; in [3], 0.1 µM. Also, the ED50 in the series on Rattus norvegicus [4] was 9 µmol/kg.

For the compound `CCOC(=O)N1CCC2(CC1)N=C(N)c1sccc1N2`, the IC50 is 100 µM against Nitric oxide synthase 3, 50 µM against Nitric oxide synthase 1 [2], over 500 µM in the series on DLD-1 and 0.3 µM in series [3].

Take `NC1=NC(C2CC2)Nc2ccccc21` (configuration not stated): in series [3], the midpoint of inhibition, the IC50, lay at 1.1 µM.

Consider `CCC1N=C(N)c2ccccc2N1` (configuration not stated), for which half-maximal inhibition in series [3] (IC50) required 0.9 µM.

Compound `CC1N=C(N)c2ccccc2N1` (configuration not stated) had an IC50 in series [3] of 9.8 µM.

Regarding `COC(=O)[C@@H](N)CCCNC(=N)N[N+](=O)[O-]` [L-NAME], the ED50 in the series on Rattus norvegicus [4] was over 300 µmol/kg. Moreover, the IC50 at Nitric oxide synthase 1 [2] was 0.15 µM; with DLD-1 it was over 300 µM.

For the compound `CCOC(=O)N1CCC2(CC1)N=C(N)c1c(Cl)cccc1N2`, the inhibition (in series [5]; at Nitric oxide synthase 1 [6]) was 50% in each case. Besides, the results for the IC50 (in the series with DLD-1; in series [3]) were 9.2 µM and 0.047 µM, respectively.

`CCC1(C)N=C(N)c2ccccc2N1` (configuration not stated) registered an IC50 in [3] of 32 µM.

In the case of `NC1=NC2(CCNCC2)Nc2ccccc21`, the IC50 in series [3] is about 50 µM.

Consider `CNC(=N)NCCC[C@H](N)C(=O)O` [TILARGININE], for which the ED50 in the series on Rattus norvegicus [4] came out at 700 µmol/kg. 21 µM corresponded to half-maximal inhibition with DLD-1 (IC50).

Usually pKa stands for the pH at which an ionisable group is half protonated. The low end stands for a stronger acid or weaker base, the high end for a weaker acid or stronger base. Take `N#Cc1ccc(C(=O)N2CCC3(CC2)N=C(N)c2c(F)cccc2N3)cc1`: in series [7], the inhibition was 50%. In the series on Rattus norvegicus [4], the ED50 stood at 14 µmol/kg. The results for the IC50 (at Nitric oxide synthase 1 [2]; in the series on DLD-1; in series [3]) were 12 µM, 4.5 µM and 0.027 µM, respectively. Besides, in series [8], the pKa was 9.1.

With `CCOC(=O)N1CCC2(CC1)N=C(N)c1c(F)cccc1N2`, the concentration for half-maximal inhibition (IC50) was found to be 100 µM against Nitric oxide synthase 3, 40 µM against Nitric oxide synthase 1 [2], 9.6 µM in the series with DLD-1 and 0.035 µM in series [3].

For `N#Cc1ccc(C(=O)N2CCC3(CC2)N=C(N)c2c(F)ccc(F)c2N3)cc1`, in [7], the inhibition stood at 50%. The ED50 in the series on Rattus norvegicus [4] stood at 3 µmol/kg. Also, the results for the IC50 (against Nitric oxide synthase 1 [2]; in the series on DLD-1; in [3]) were 3.3 µM, 1.6 µM and 0.048 µM, respectively. The same compound displayed a pKa in series [8] of 8.4.

In [3], `NC1=NC(C2CCCC2)Nc2ccccc21` (configuration not stated) had an IC50 of 4.5 µM.

Compound `NC1=NC(c2cccs2)Nc2ccccc21` (configuration not stated) showed a half-maximal inhibitory concentration (IC50) in series [3] of 0.4 µM.

`NC1=NC(C2CCC2)Nc2cccc(F)c21` (configuration not stated): the half-maximal inhibitory concentration (IC50) at Nitric oxide synthase 3 amounted to 4.6 µM; on Nitric oxide synthase 1 [2], 1 µM; in the series with DLD-1, 1.2 µM; in [3], 0.02 µM. In addition, the ED50 in the series with Rattus norvegicus [4] is over 30 µmol/kg.

With `CSCCOC(=O)N1CCC2(CC1)N=C(N)c1c(F)cccc1N2`, the inhibition (in series [7]; at Nitric oxide synthase 1 [9]) was 50% throughout. Further, the 50% inhibitory concentration (IC50) in the series with DLD-1 is 11 µM; in [3], 0.039 µM.

In the case of `NC1=NC(c2ccco2)Nc2c(F)ccc(F)c21` (configuration not stated), the half-maximal inhibitory concentration (IC50) at Nitric oxide synthase 3 stood at 0.18 µM; against Nitric oxide synthase 1 [2], 0.06 µM; with DLD-1, 0.2 µM; in [3], 0.002 µM. Also, the ED50 in the series with Rattus norvegicus [4] turned out to be 16 µmol/kg.

`NC1=NC(c2ccco2)Nc2ccccc21` (configuration not stated) registered an IC50 in [3] of 0.2 µM.

Turning to `NC1=NC(c2ccccc2)Nc2ccccc21` (configuration not stated), the IC50 in series [3] came out at 2.5 µM.

In [7], `N#Cc1ccc(C(=O)N2CCC3(CC2)N=C(N)c2c(F)ccc(F)c2N3)cn1` gave an inhibition of 50%. Moreover, the figures for the ED50 in the series listed under Rattus norvegicus [10] and in the series with Rattus norvegicus [4] were about 10 µmol/kg and 3 µmol/kg, respectively. In the series on DLD-1, half-maximal inhibition (IC50) was put at 0.9 µM.

Consider `NC1=NC(c2ccc(F)cc2)Nc2cccc(F)c21` (configuration not stated), for which the inhibition in [1] was under 25%. For the same compound, the ED50 in the series on Rattus norvegicus [4] is over 30 µmol/kg. For the same compound, the IC50 was 3.5 µM at Nitric oxide synthase 1 [2], 4 µM in the series with DLD-1 and 0.05 µM in series [3].

As for `CC1(C)N=C(N)c2ccccc2N1`, inhibition in series [3] was half-maximal at 52 µM (IC50).

For the compound `N=C(N)NN` [PIMAGEDINE], the IC50 was 100 µM at Nitric oxide synthase 3, 5.9 µM against Nitric oxide synthase 1 [2], over 1000 µM in the series on DLD-1 and 3.9 µM in [3].
